{
  "source": "ChEMBL document CHEMBL3351658",
  "about": "“Exploring human parainfluenza virus type-1 hemagglutinin-neuraminidase as a target for inhibitor discovery” (J Med Chem, 2014)",
  "key": {"LLC-MK2 [1]": {"tested_on": "LLC-MK2", "experiment": "(§1) Cytotoxicity against rhesus monkey LLC-MK2 cells assessed as cell viability at 250 uM after 48 hrs by MTT assay", "format": "cell-based, Macaca mulatta", "settings": "llc-mk2, 48 h, 250 µM", "in_short": "(§2)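 LLC-MK2 cells were kept in EMEM with 1% glutamine (200 mM) and 2% FBS at 37 °C under 5% CO2. They were exposed in triplicate to 250 µM of each compound for 48 h. Viability was read by MTT or AlamarBlue assay.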"}, "LLC-MK2 [2]": {"tested_on": "LLC-MK2", "experiment": "(§3) Cytotoxicity against rhesus monkey LLC-MK2 cells assessed as cell viability at 250 uM after 48 hrs by alamar blue assay", "format": "cell-based, Macaca mulatta", "settings": "llc-mk2, 48 h, 250 µM", "in_short": "as §2"}, "[3]": {"experiment": "Inhibition of hemagglutinin activity of human parainfluenza virus 1 C35 hemagglutinin-neuraminidase incubated for 20 mins in presence of chicken red blood cells", "set-up": "species or system Human respirovirus 1", "in_short": "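HI used hPIV-1 strain C-35 grown in LLC-MK2 cells, with clarified supernatant ultrafiltered ≥10-fold. Compounds were diluted in PBS, mixed with virus (1 HAU final) and held 20 min at room temperature. Ice-cold 0.5% chicken RBC were added on ice, then 1 h 30 min at 4 °C. Run in duplicate, maximum 250 µM. IC50 is the concentration matching agglutination of a 0.5 HAU virus-only well.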"}, "[4]": {"experiment": "as §1", "format": "cell-based, Macaca mulatta", "settings": "LLC-MK2 cells, read-out: Activity", "in_short": "as §2"}, "[5]": {"experiment": "as §3", "format": "cell-based, Macaca mulatta", "settings": "LLC-MK2 cells, read-out: Activity", "in_short": "as §2"}},
  "data": [
    {"smiles": "CC(CO)C(=O)N[C@H]1[C@H]([C@H](O)[C@H](O)CO)OC(C(=O)[O-])=C[C@@H]1N=[N+]=[N-].[Na+]", "note": "(some centres not stated)", "values": [
      {"measurement": "Activity", "setting": "LLC-MK2 [1]", "value": "Non-toxic"},
      {"measurement": "Activity", "setting": "LLC-MK2 [2]", "value": "Non-toxic"},
      {"measurement": "IC50", "setting": "[3]", "value": 3000, "unit": "nM"}
    ]},
    {"smiles": "CC(=O)N[C@H]1[C@H]([C@H](O)[C@H](O)CO)OC(C(=O)[O-])=C[C@@H]1N.[Na+]", "values": [
      {"measurement": "Activity", "setting": "LLC-MK2 [1]", "value": "Non-toxic"},
      {"measurement": "Activity", "setting": "LLC-MK2 [2]", "value": "Non-toxic"},
      {"measurement": "IC50", "setting": "[3]", "value": "> 250000", "unit": "nM"}
    ]},
    {"smiles": "CC(C)C(=O)N[C@H]1[C@H]([C@H](O)[C@H](O)CO)OC(C(=O)O)=C[C@@H]1O", "values": [
      {"measurement": "viability at 48 h, 250 µM", "setting": "[4]", "value": 93, "unit": "%"},
      {"measurement": "viability at 48 h, 250 µM", "setting": "[5]", "value": 93, "unit": "%"},
      {"measurement": "IC50", "setting": "[3]", "value": 490, "unit": "nM"}
    ]},
    {"smiles": "C/C=C(\\C)C(=O)N[C@H]1[C@H]([C@H](O)[C@H](O)CO)OC(C(=O)[O-])=C[C@@H]1N=[N+]=[N-].[Na+]", "values": [
      {"measurement": "Activity", "setting": "LLC-MK2 [1]", "value": "Non-toxic"},
      {"measurement": "Activity", "setting": "LLC-MK2 [2]", "value": "Non-toxic"},
      {"measurement": "IC50", "setting": "[3]", "value": 3000, "unit": "nM"}
    ]},
    {"smiles": "CC(C)C(=O)N[C@H]1[C@H]([C@H](O)[C@H](O)CO)OC(C(=O)[O-])=C[C@@H]1N.[Na+]", "values": [
      {"measurement": "Activity", "setting": "LLC-MK2 [1]", "value": "Non-toxic"},
      {"measurement": "Activity", "setting": "LLC-MK2 [2]", "value": "Non-toxic"},
      {"measurement": "IC50", "setting": "[3]", "value": 7290, "unit": "nM"}
    ]},
    {"smiles": "CC(C)C(=O)N[C@H]1[C@H]([C@H](O)[C@H](O)CO)OC(C(=O)[O-])=C[C@@H]1N=[N+]=[N-].[Na+]", "values": [
      {"measurement": "Activity", "setting": "LLC-MK2 [1]", "value": "Non-toxic"},
      {"measurement": "Activity", "setting": "LLC-MK2 [2]", "value": "Non-toxic"},
      {"measurement": "IC50", "setting": "[3]", "value": 80, "unit": "nM"}
    ]},
    {"smiles": "[N-]=[N+]=N[C@H]1C=C(C(=O)[O-])O[C@@H]([C@H](O)[C@H](O)CO)[C@@H]1NC(=O)C1CC1.[Na+]", "values": [
      {"measurement": "Activity", "setting": "LLC-MK2 [1]", "value": "Non-toxic"},
      {"measurement": "Activity", "setting": "LLC-MK2 [2]", "value": "Non-toxic"},
      {"measurement": "IC50", "setting": "[3]", "value": 320, "unit": "nM"}
    ]},
    {"smiles": "CC(=O)N[C@H]1[C@H]([C@H](O)[C@H](O)CO)OC(C(=O)[O-])=C[C@@H]1NC(=N)N.[Na+]", "values": [
      {"measurement": "Activity", "setting": "LLC-MK2 [1]", "value": "Non-toxic"},
      {"measurement": "Activity", "setting": "LLC-MK2 [2]", "value": "Non-toxic"},
      {"measurement": "IC50", "setting": "[3]", "value": "> 250000", "unit": "nM"}
    ]},
    {"smiles": "[N-]=[N+]=N[C@H]1C=C(C(=O)[O-])O[C@@H]([C@H](O)[C@H](O)CO)[C@@H]1NC(=O)C1CCC1.[Na+]", "values": [
      {"measurement": "Activity", "setting": "LLC-MK2 [1]", "value": "Non-toxic"},
      {"measurement": "Activity", "setting": "LLC-MK2 [2]", "value": "Non-toxic"},
      {"measurement": "IC50", "setting": "[3]", "value": 930, "unit": "nM"}
    ]},
    {"smiles": "CCC(C)C(=O)N[C@H]1[C@H]([C@H](O)[C@H](O)CO)OC(C(=O)[O-])=C[C@@H]1N=[N+]=[N-].[Na+]", "note": "(some centres not stated)", "values": [
      {"measurement": "Activity", "setting": "LLC-MK2 [1]", "value": "Non-toxic"},
      {"measurement": "Activity", "setting": "LLC-MK2 [2]", "value": "Non-toxic"},
      {"measurement": "IC50", "setting": "[3]", "value": 320, "unit": "nM"}
    ]},
    {"smiles": "CC(O)C(=O)N[C@H]1[C@H]([C@H](O)[C@H](O)CO)OC(C(=O)[O-])=C[C@@H]1N=[N+]=[N-].[Na+]", "note": "(some centres not stated)", "values": [
      {"measurement": "Activity", "setting": "LLC-MK2 [1]", "value": "Non-toxic"},
      {"measurement": "Activity", "setting": "LLC-MK2 [2]", "value": "Non-toxic"},
      {"measurement": "IC50", "setting": "[3]", "value": 40000, "unit": "nM"}
    ]},
    {"smiles": "CC(=O)N[C@H]1[C@H]([C@H](O)[C@H](O)CO)OC(C(=O)[O-])=C[C@@H]1O.[Na+]", "values": [
      {"measurement": "Activity", "setting": "LLC-MK2 [1]", "value": "Non-toxic"},
      {"measurement": "Activity", "setting": "LLC-MK2 [2]", "value": "Non-toxic"},
      {"measurement": "IC50", "setting": "[3]", "value": 15900, "unit": "nM"}
    ]},
    {"smiles": "CC(C)C(=O)N[C@H]1[C@H]([C@H](O)[C@H](O)CO)OC(C(=O)[O-])=C[C@@H]1NC(=N)N.[Na+]", "values": [
      {"measurement": "Activity", "setting": "LLC-MK2 [1]", "value": "Non-toxic"},
      {"measurement": "Activity", "setting": "LLC-MK2 [2]", "value": "Non-toxic"},
      {"measurement": "IC50", "setting": "[3]", "value": "> 250000", "unit": "nM"}
    ]},
    {"smiles": "CC(=O)N[C@H]1[C@H]([C@H](O)[C@H](O)CO)OC(C(=O)[O-])=C[C@@H]1N=[N+]=[N-].[Na+]", "values": [
      {"measurement": "Activity", "setting": "LLC-MK2 [1]", "value": "Non-toxic"},
      {"measurement": "Activity", "setting": "LLC-MK2 [2]", "value": "Non-toxic"},
      {"measurement": "IC50", "setting": "[3]", "value": 3500, "unit": "nM"}
    ]}
  ]
}
